Source: publication PMC6996566 (ChemistryOpen, 2019)
pIC50: −log10 of the molar value. Like-named read-outs stand apart in the source and are kept apart here.

Columns and labels:
Type in all cases: cell-based, human
A2780 = test: In vitro anti‐proliferative assay; details: read-out: A2780 (IC50); MTT, 48 h treatment; mean of triplicate determinations
Procedure, shortened: (§1)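 MTT assay: 5×10³ cells per well settled 24 h, then exposed to a concentration series of test compound or DMSO for 48 h. Medium replaced with fresh medium containing 10% MTT (5 mg/mL in PBS) for 4 h at 37 °C. Formazan dissolved in DMSO, absorbance read at 570 nm. Inhibition % = (OD DMSO − OD compound)/(OD DMSO − OD blank)×100, giving IC50.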

HUVEC = test: In vitro anti‐proliferative assay
Procedure, shortened: as §1

Hela = test: In vitro anti‐proliferative assay; details: read-out: Hela (IC50); MTT, 48 h treatment; mean of triplicate determinations
Procedure, shortened: as §1

A2780 cells = test: Nitrite measurement in vitro; details: 100 μM compound, 150 min, Griess reagent
Procedure, shortened: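 A2780 cells (1×10⁷ per 10 cm dish) were exposed to 100 μM test compound for 150 min, then harvested and lysed in RIPA buffer for 30 min on ice. Lysates were mixed with Griess reagent for 30 min in the dark and read at 540 nm. Nitrite was quantified against a sodium nitrite standard curve, with diluent-treated cells as background. Mean ± SD of three independent experiments.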

pIC50 (A2780) | pIC50 (Hela) | Compound | pIC50 (HUVEC; read-out: HUVEC (IC50), MTT, 48 h treatment, mean of triplicate determinations) | IC50 (HUVEC; Homo sapiens, HUVEC, 48 h, read-out: HUVEC (IC50, μM)) [µM] | intracellular NO production, presented as nitrite in the cell lysates (A2780 cells)
5.72 | 5.52 | 3‐Phenylsulfonyl‐4‐hydroxylethoxyl‐1,2,5‐oxadiazole 2‐Oxide [compound 21] | 5.83 |  | 
 |  | COc1cc2c(cc1O)CC[C@@H]1[C@@H]2CC[C@]2(C)[C@@H](O)CC[C@@H]12 [compound 3, 2‐methoxyestradiol] |  | 1.35 | hardly detected
